Test results: ChEMBL document CHEMBL4311951, “Potent and Preferential Degradation of CDK6 via Proteolysis Targeting Chimera Degraders” (J Med Chem, 2019)
Calls of active or inactive are those of the source. The calls are words filed in the database; no cut-off is given here.

Tests used:
Assay type in all cases: cell-based
[1] = molecular target: Protein cereblon/Cyclin-dependent kinase 6 (Homo sapiens, UniProt Q00534+Q96SW2); test: Induction of CRBN-mediated CDK6 degradation in human U251 cells after 24 hrs by immunoblot analysis
[2] = molecular target: Protein cereblon/Cyclin-dependent kinase 4 (Homo sapiens, UniProt P11802+Q96SW2); test: Induction of CRBN-mediated CDK4 degradation in human U251 cells after 24 hrs by immunoblot analysis
Chain of Protein cereblon/Cyclin-dependent kinase 4 (P11802 whole entry): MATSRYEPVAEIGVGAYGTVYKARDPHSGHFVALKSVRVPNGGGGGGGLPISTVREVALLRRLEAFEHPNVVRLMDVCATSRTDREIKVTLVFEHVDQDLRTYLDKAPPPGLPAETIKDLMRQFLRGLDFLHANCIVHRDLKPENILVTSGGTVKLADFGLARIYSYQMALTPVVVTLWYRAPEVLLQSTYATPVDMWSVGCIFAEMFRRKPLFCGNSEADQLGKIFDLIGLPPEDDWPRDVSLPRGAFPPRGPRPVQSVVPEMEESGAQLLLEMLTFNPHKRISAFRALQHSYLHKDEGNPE
Chain of Protein cereblon/Cyclin-dependent kinase 4 (Q96SW2 whole entry): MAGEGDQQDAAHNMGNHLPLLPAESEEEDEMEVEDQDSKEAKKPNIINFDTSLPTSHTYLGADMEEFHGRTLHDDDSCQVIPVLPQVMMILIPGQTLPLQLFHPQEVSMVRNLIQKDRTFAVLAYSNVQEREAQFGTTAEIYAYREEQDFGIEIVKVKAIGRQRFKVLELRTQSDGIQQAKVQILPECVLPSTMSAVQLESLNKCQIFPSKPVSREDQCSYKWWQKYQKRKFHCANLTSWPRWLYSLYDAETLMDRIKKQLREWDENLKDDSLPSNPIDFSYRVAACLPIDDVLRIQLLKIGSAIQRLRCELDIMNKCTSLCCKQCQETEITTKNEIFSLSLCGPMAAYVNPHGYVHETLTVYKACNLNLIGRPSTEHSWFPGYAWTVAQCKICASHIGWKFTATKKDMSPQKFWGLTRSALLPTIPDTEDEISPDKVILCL

[3] = molecular target: T1, von Hippel-Lindau disease tumor suppressor/Cyclin-dependent kinase 6 (Homo sapiens) (UniProt Q00534+P40337); test: Induction of VHL-mediated CDK6 degradation in human DAOY cells at 1 uM after 24 hrs by immunoblot analysis
T1 sequence (P40337 whole entry, looked up): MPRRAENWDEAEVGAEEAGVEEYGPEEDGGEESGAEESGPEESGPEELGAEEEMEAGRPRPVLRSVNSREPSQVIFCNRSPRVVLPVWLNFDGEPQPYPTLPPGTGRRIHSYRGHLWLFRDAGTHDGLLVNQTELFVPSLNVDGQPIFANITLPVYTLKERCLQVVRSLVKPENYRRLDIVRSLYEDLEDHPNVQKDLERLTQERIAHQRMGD
T1 sequence (Q00534 whole entry, looked up): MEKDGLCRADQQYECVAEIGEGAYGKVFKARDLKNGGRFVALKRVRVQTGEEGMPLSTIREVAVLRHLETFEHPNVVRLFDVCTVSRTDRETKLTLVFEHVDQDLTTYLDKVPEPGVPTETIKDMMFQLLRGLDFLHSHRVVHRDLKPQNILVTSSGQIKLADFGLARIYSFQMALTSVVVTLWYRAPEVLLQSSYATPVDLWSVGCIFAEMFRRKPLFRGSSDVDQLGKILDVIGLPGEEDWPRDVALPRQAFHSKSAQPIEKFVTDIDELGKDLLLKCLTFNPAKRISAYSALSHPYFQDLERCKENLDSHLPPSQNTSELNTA
How it was run: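 Medulloblastoma DAOY cells treated 24 h with PROTACs at 1 μM; CDK6 levels then assessed by immunoblot. Palbociclib at 500 nM and 1 μM as positive control.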

[4] = molecular target: T1, von Hippel-Lindau disease tumor suppressor/Cyclin-dependent kinase 6 (Homo sapiens); test: Induction of VHL-mediated CDK6 degradation in human U251 cells at 1 uM after 24 hrs by immunoblot analysis
[5] = molecular target: von Hippel-Lindau disease tumor suppressor/Cyclin-dependent kinase 4 (Homo sapiens) (UniProt P11802+P40337); test: Induction of VHL-mediated CDK4 degradation in human U251 cells at 1 uM after 24 hrs by immunoblot analysis
Chain of von Hippel-Lindau disease tumor suppressor/Cyclin-dependent kinase 4 (Homo sapiens) (P11802 2-303 limits assumed): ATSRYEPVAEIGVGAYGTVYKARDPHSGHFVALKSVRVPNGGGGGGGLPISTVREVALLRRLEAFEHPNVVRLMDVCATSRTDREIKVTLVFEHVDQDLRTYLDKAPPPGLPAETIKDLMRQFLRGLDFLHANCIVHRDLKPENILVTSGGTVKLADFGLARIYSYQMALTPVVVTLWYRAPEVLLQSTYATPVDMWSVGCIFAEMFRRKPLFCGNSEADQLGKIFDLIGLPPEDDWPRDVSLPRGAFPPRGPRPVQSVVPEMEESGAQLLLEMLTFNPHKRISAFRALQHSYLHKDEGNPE
Chain of von Hippel-Lindau disease tumor suppressor/Cyclin-dependent kinase 4 (Homo sapiens) (P40337 whole entry partner): as the sequence (P40337 whole entry, looked up) above

Compound | DC50 [1] | DC50 [2] | other results
CC(=O)c1c(C)c2cnc(Nc3ccc(N4CCN(CC(=O)NCCOCCOCCNc5cccc6c5C(=O)N(C5CCC(=O)NC5=O)C6=O)CC4)cn3)nc2n(C2CCCC2)c1=O (stereo not drawn) | 24.2 nM | > 100 nM | –
CN(C)C(=O)c1cc2cnc(Nc3ccc(N4CCN(Cc5cn(CCOCCOCCOCCNc6cccc7c6C(=O)N(C6CCC(=O)NC6=O)C7=O)nn5)CC4)cn3)nc2n1C1CCCC1 (stereo not drawn) | – | – | Activity [1]: inactive
CC(=O)c1c(C)c2cnc(Nc3ccc(N4CCN(Cc5cn(CCOCCNC(=O)CCC(=O)N[C@H](C(=O)N6C[C@H](O)C[C@H]6C(=O)NCc6ccc(-c7scnc7C)cc6)C(C)(C)C)nn5)CC4)cn3)nc2n(C2CCCC2)c1=O | – | – | Activity [3]: inactive; Activity [4]: inactive; Activity [5]: inactive
Cc1nc2c(F)cc(-c3nc(Nc4ccc(CN5CCN(Cc6cn(CCOCCOCCOCCOCCNc7cccc8c7C(=O)N(C7CCC(=O)NC7=O)C8=O)nn6)CC5)cn4)ncc3F)cc2n1C(C)C (stereo not drawn) | 146 nM | > 500 nM | –
CN(C)C(=O)c1cc2cnc(Nc3ccc(N4CCN(Cc5cn(CCOCCOCCNc6cccc7c6C(=O)N(C6CCC(=O)NC6=O)C7=O)nn5)CC4)cn3)nc2n1C1CCCC1 (stereo not drawn) | – | – | Activity [1]: inactive
CN(C)C(=O)c1cc2cnc(Nc3ccc(N4CCN(Cc5cn(CCOCCNc6cccc7c6C(=O)N(C6CCC(=O)NC6=O)C7=O)nn5)CC4)cn3)nc2n1C1CCCC1 (stereo not drawn) | – | – | Activity [1]: inactive
CC(=O)c1c(C)c2cnc(Nc3ccc(N4CCN(Cc5cn(CCOCCOCCNC(=O)CCC(=O)N[C@H](C(=O)N6C[C@H](O)C[C@H]6C(=O)NCc6ccc(-c7scnc7C)cc6)C(C)(C)C)nn5)CC4)cn3)nc2n(C2CCCC2)c1=O | – | – | Activity [3]: inactive; Activity [4]: inactive; Activity [5]: inactive
Cc1nc2c(F)cc(-c3nc(Nc4ccc(CN5CCN(Cc6cn(CCOCCNc7cccc8c7C(=O)N(C7CCC(=O)NC7=O)C8=O)nn6)CC5)cn4)ncc3F)cc2n1C(C)C (stereo not drawn) | 8.6 nM | > 500 nM | –
CC(=O)c1c(C)c2cnc(Nc3ccc(N4CCN(Cc5cn(CCOCCOCCOCCOCCNC(=O)CCC(=O)N[C@H](C(=O)N6C[C@H](O)C[C@H]6C(=O)NCc6ccc(-c7scnc7C)cc6)C(C)(C)C)nn5)CC4)cn3)nc2n(C2CCCC2)c1=O | – | – | Activity [3]: inactive; Activity [4]: inactive; Activity [5]: inactive
CC(=O)c1c(C)c2cnc(Nc3ccc(N4CCN(Cc5cn(CCOCCOCCOCCNC(=O)CCC(=O)N[C@H](C(=O)N6C[C@H](O)C[C@H]6C(=O)NCc6ccc(-c7scnc7C)cc6)C(C)(C)C)nn5)CC4)cn3)nc2n(C2CCCC2)c1=O | – | – | Activity [3]: inactive; Activity [4]: inactive; Activity [5]: inactive
Cc1nc2c(F)cc(-c3nc(Nc4ccc(CN5CCN(Cc6cn(CCOCCOCCNc7cccc8c7C(=O)N(C7CCC(=O)NC7=O)C8=O)nn6)CC5)cn4)ncc3F)cc2n1C(C)C (stereo not drawn) | 130 nM | > 500 nM | –

The next lines start with results.

DC50 [1] | DC50 [2] | Compound | other results
10.6 nM | > 100 nM | CC(=O)c1c(C)c2cnc(Nc3ccc(N4CCN(Cc5cn(CCCCCCNc6cccc7c6C(=O)N(C6CCC(=O)NC6=O)C7=O)nn5)CC4)cn3)nc2n(C2CCCC2)c1=O (stereo not drawn) | –
1.6 nM | > 50 nM | CC(=O)c1c(C)c2cnc(Nc3ccc(N4CCN(CCOCCOCCNc5cccc6c5C(=O)N(C5CCC(=O)NC5=O)C6=O)CC4)cn3)nc2n(C2CCCC2)c1=O (stereo not drawn) | –
81.6 nM | > 100 nM | CC(=O)c1c(C)c2cnc(Nc3ccc(N4CCN(Cc5cn(CCCCC#Cc6cccc7c6C(=O)N(C6CCC(=O)NC6=O)C7=O)nn5)CC4)cn3)nc2n(C2CCCC2)c1=O (stereo not drawn) | –
1.1 nM | > 100 nM | CC(=O)c1c(C)c2cnc(Nc3ccc(N4CCN(CC(=O)NCCOCCNc5cccc6c5C(=O)N(C5CCC(=O)NC5=O)C6=O)CC4)cn3)nc2n(C2CCCC2)c1=O (stereo not drawn) | –
1.7 nM | > 50 nM | CC(=O)c1c(C)c2cnc(Nc3ccc(N4CCN(Cc5cn(CCCCCCc6cccc7c6C(=O)N(C6CCC(=O)NC6=O)C7=O)nn5)CC4)cn3)nc2n(C2CCCC2)c1=O (stereo not drawn) | –
